TRPC6 activator: activates the mouse TRPC6 cation channel; 310,000 compounds, 0.13% hits; HEK293-TRPC6 membrane potential dye fluorescence; hits give high values; B-score at 10 µM;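 active means B-score of the integrated fluorescence ratio above library mean plus 3 SD, and starting fluorescence ratio within library mean plus 5 SD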;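 further: higher score means more depolarization so channel activation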
Target sequence (Q61143 whole entry, looked up): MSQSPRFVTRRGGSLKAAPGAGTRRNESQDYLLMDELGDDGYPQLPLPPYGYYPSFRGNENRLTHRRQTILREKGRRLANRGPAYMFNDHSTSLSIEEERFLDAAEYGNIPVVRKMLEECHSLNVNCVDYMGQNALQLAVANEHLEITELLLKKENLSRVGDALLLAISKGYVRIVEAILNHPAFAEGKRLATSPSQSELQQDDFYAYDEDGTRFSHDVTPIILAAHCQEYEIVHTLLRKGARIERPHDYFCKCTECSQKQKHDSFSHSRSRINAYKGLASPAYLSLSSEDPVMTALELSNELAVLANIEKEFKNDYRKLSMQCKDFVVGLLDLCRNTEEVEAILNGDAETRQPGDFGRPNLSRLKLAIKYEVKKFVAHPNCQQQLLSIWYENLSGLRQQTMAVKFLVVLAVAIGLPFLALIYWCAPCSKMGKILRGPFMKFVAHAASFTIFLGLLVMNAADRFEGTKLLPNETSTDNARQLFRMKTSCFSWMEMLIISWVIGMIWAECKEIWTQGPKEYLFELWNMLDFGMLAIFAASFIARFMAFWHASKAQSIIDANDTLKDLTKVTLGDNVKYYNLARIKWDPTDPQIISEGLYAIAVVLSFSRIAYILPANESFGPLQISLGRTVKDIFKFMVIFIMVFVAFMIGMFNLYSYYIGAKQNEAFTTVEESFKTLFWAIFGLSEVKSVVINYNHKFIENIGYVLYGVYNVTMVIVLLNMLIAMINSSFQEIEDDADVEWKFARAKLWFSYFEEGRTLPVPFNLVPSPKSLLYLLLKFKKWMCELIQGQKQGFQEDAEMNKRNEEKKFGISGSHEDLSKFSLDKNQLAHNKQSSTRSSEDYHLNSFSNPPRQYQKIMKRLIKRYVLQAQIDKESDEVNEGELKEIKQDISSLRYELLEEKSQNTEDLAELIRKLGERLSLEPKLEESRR
TRPC6 inh: mouse TRPC6 channel inhibition; HEK293-TRPC6, membrane potential dye, ACh-evoked depolarization; hits give low values; AID 2553; Q61143; B-score at 10 µM; 310,000 compounds, 1.1% hits;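 active means B-score under library mean minus 3 SD, initial fluorescence not abnormally high, positive integrated signal ratio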;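 further: B-score derived from integrated fluorescence ratio over the kinetic read; more negative B-score means stronger inhibition of depolarization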
Kir21 inh: inhibitors of mouse Kir2.1 inward-rectifier potassium channel | B-score at 10 µM | AID 1672 | 310,000 compounds, 0.85% hits | P35561 | HEK293-Kir2.1, FluxOR thallium flux fluorescence; hits give low values;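 active means fluorescence ratio B-score at or below minus 3 SD of library scores, with starting-brightness B-score within 2 SD, cut at about -4.2 in these data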;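 further: channel flux triggered by added potassium and thallium sulfate stimulus; B-score of peak minus minimum fluorescence over baseline after thallium stimulus; more negative B-score means stronger Kir2.1 block with less thallium influx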
TRPC4 potent: allosteric potentiators of mouse TRPC4 channel; HEK293 TRPC4beta/mu-opioid, DAMGO EC20, Fluo-4 Ca2+ flux; hits give high values; 310,000 compounds, 0.42% hits; B-score at 10 µM;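 active means B-score of calcium response area above 5 SD of library B-scores, with initial fluorescence ratio within 5 SD of library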;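 further: B-score of integrated fluorescence ratio over time as area under calcium response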
TRPC4 act: activators of mouse TRPC4 channel. Q9QUQ5. 310,000 compounds, 0.49% hits. HEK293 TRPC4beta/mu-opioid, Fluo4 calcium fluorescence; hits give high values. B-score at 10 µM;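 active means B-score above 5 SD of library B-scores, and initial fluorescence ratio not above library mean plus 5 SD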;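 further: positive B-score marks a calcium rise read as TRPC4 activation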
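Assay system: HEK293 cells stably co-expressing mouse TRPC4beta and mu-opioid receptor / Timing: Fluo4 dye loading 45 min at room temperature, 110 s recording / Signal: Fluo4 calcium-sensitive dye fluorescence, kinetic, 1 Hz baseline / Read-out: integrated baseline-normalised fluorescence ratio, converted to per-well B score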
TRPC4 block: inhibitors of mouse TRPC4 channel | Q9QUQ5 | HEK293 TRPC4beta/mu-opioid, DAMGO-evoked Fluo4 calcium flux; hits give low values | B-score at 10 µM | 300,000 compounds, 0.39% hits | AID 2247;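 active means B-score over 3 SD under the library average, no early fluorescence shift, positive overall ratio signal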
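Assay system – HEK293 line stably carrying TRPC4beta and mu-opioid receptor · Doses – single dose · Detection – Fluo4 calcium-dye fluorescence, kinetic read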
* hit, by the source's call; i = inactive. This is a sample that favours compounds with a hit; in the whole collection about 2.9% have one here.

SMILES | TRPC6 activator | TRPC6 inh | Kir21 inh | TRPC4 potent | TRPC4 act | TRPC4 block
COc1ccc(CCNCC(O)COc2ccc(Cl)cc2)cc1OC (stereo not given) | i | i | 0.51 | i | i | i
O=C1c2ccccc2C(O)N1Cc1ccco1 (stereo not given) | i | i | -0.89 | i | i | i
COCCNC(=O)C(c1ccc(C)cc1)N(Cc1cccs1)C(=O)CCC(=O)Nc1ccccn1 (stereo not given) | i | i | 0.27 | i | i | i
CCOC(=O)C1CCN(C(=O)c2ccc(OCC(=O)Nc3cccc(C(F)(F)F)c3)c(OC)c2)CC1 | i | i | 0.26 | i | i | i
Cc1ccc(-c2nc(NCCN(C)C)c3ccccc3n2)cc1 | i | i | 0.51 | i | i | i
NC(=O)c1nsc(C(=O)N(Cc2ccccc2F)C(C(=O)NCC2CCCO2)c2ccc(F)cc2)c1N (stereo not given) | i | i | 1.7 | i | i | -8*
Cc1ccc(NC(=O)COc2ccccc2C=O)cc1Cl | i | i | 1.3 | i | i | i
COc1cc(CCC(=O)NCc2ccc(Cl)cc2)cc(OC)c1OC | i | i | -1.8 | i | i | i
O=C(CCN1CCCCC1)c1ccccc1 | i | i | 0.05 | i | i | i
COc1ccc(S(=O)(=O)NCCSCc2ccco2)cc1C | i | i | -2.9 | i | i | i
O=C(CCl)c1ccc2c(c1)CCN2C(=O)C1CC1 | i | i | -5.7* | i | i | i
O=C1CSC(c2cccc([N+](=O)[O-])c2)N1Cc1ccccc1 (stereo not given) | i | i | -4.5* | i | i | i
COc1ccc(O)c(C(=O)c2cnc3c(c2)c(C)nn3CCO)c1 | i | i | 0.12 | i | i | i
Cc1cccc(NCc2nc(SCC(=O)Nc3ccccc3Br)n[nH]2)c1 | i | i | -5* | i | i | i
CC(=O)c1cccc(NC(=O)Cn2cnc(S(=O)(=O)N3CCOCC3)c2)c1 | i | i | -0.73 | i | i | i
CCN1CCN(Cc2ccc(NC(=O)Nc3ccc(SC)cc3)cc2)CC1 | i | i | -4.8* | i | i | i
O=C(c1ccc2c3c(cccc13)CC2)C1CCCN(Cc2cccnc2)C1 (stereo not given) | i | i | 0.02 | i | 81* | i
COC(=O)CSc1nnc(CNS(=O)(=O)c2ccc(Br)cc2)n1C | i | i | 0.88 | i | i | -6*
O=C(CCCSc1nc2ccccc2[nH]1)Nc1nnc(-c2ccccc2)o1 | i | i | -0.02 | i | i | -6*
CCC(C(=O)Nc1ccccc1-c1ccccc1)c1ccccc1 (stereo not given) | i | i | -4.9* | i | i | i
CCN(CC)CCNC(=O)CCc1c(C)nc2c(c(C)nn2-c2ccc(C)cc2)c1C | i | i | -4.5* | i | i | i
CCCCn1c(=N)n(CC(O)COc2ccccc2)c2ccccc21 (stereo not given) | i | i | -3.7 | i | i | i
Nc1nc(-c2ccc(-n3nncc3-c3ccco3)cc2)cs1 | i | i | 0.01 | i | i | -5*
COc1ccc(C2(CNC(=O)c3ccccc3[N+](=O)[O-])CCOCC2)cc1 | i | i | -1.5 | i | i | i
CN(C)CCCOc1cccc(Oc2ccccc2)c1 | i | i | -3 | 12* | i | i
SMILES | TRPC6 activator | TRPC6 inh | Kir21 inh | TRPC4 potent | TRPC4 act | TRPC4 block
COc1c(Cl)cc(Cl)cc1CNCCNCCO | i | i | 1.2 | 11* | i | i
Cc1noc(C)c1CSc1nnc2scc(-c3ccc(Cl)cc3)n12 | i | i | -4.4* | i | i | i
O=[N+]([O-])c1ccc(P(=O)(Cc2ccccc2)c2ccccc2O)cc1 (stereo not given) | i | i | 0.51 | i | i | i
CCCc1[nH]nc2c1C(CCc1ccccc1)C(C#N)=C(N)O2 (stereo not given) | i | i | 0.29 | 13* | i | i
CCN1C(=O)/C(=C/C=C2/Sc3ccc4ccccc4c3N2CCO)SC1=S | i | i | 0.56 | i | i | i
Cc1oc(-c2cccc(Cl)c2)nc1CN1CCC(C(=O)NCc2ccco2)CC1 | i | i | 0.09 | i | i | i
Cc1cc(N2CCOCC2)nc(NCc2ccccc2)n1 | i | i | 0 | i | i | i
CCOC(=O)c1ccc(NC(=O)Oc2ccccc2)cc1 | i | i | -0.22 | i | i | i
COc1cc(/C=N/NC(=O)c2cc[n+]([O-])cc2)ccc1O | i | i | -1.8 | i | i | i
CC(=NCCN1CCN(C(C)=C2C(=O)c3ccccc3C2=O)CC1)C1=C(O)CC(C)(C)CC1=O | i | i | -0.07 | 14* | i | i
CC(=O)Nc1sc(N/N=C/c2ccc(C)cc2)nc1-c1ccc(C)cc1 | i | i | 0 | i | i | i
O=C(NCCS(=O)(=O)c1ccc(Br)cc1)c1ccccc1 | i | i | -1.6 | i | i | i
CCCC1=Nc2cc(C(=O)N3CCCC3)ccc2Sc2ccc(C)cc21 | i | i | -2.6 | i | 54* | i
COc1ccc(-c2cn(-c3ccc(OC)cc3)c3[n+]2-c2ccccc2CC3)cc1 | i | i | -3.5 | i | i | i
c1ccc(OCCOCCN2CCc3ccccc3C2)cc1 | i | i | 0.09 | i | i | i
c1ccc(CSc2nnnn2-c2cccc3ccccc23)nc1 | i | i | -7.4* | i | i | i
CCOC(=O)c1cnc2ccc(OCC)cc2c1N1CCN(c2ccccc2OC)CC1 | i | i | 0.1 | i | i | i
CCOC(=O)C1(CCOc2ccccc2)CCN(Cc2ccc3c(c2)OCCO3)CC1 | i | i | -1.1 | i | 61* | i
Cc1ccc(SCCOCCN2CCc3ccccc3C2)cc1 | i | i | -4.6* | i | i | i

High-throughput results: PubChem BioAssay, Johns Hopkins Ion Channel Center
